Results published in ChEMBL document CHEMBL3272242, “Sulfamylurea hypoglycemic agents. 6. High-potency derivatives” (J Med Chem, 1976).
Activity calls are given as the source filed them. The calls are words filed in the database; no cut-off is given here.

Key:
[1] = system: Rattus norvegicus; experiment: Hypoglycemic activity in 18 to 24 hrs-fasted rat assessed as reduction in blood glucose at 5 mg/kg, ip measured after 1 hr relative to saline-treated control; type: functional; parameters: scale not given: the % may be the effect or the level left; details: route intraperitoneal
Summary of the method: (§1)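 Unanesthetized male Charles River rats (200–250 g), fasted 18–24 h, in groups of five or six. Single ip dose. Tail-vein blood drawn before dosing and 1 h after. Glucose measured by ferricyanide reduction micromethod on an autoanalyzer. Value is the percent fall in blood glucose at 1 h versus a saline-treated control group. Significance levels are p < 0.05, 0.01 and 0.001.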

[2] = system: Rattus norvegicus; experiment: Hypoglycemic activity in 18 to 24 hrs-fasted rat assessed as reduction in blood glucose at 25 mg/kg, ip measured after 1 hr relative to saline-treated control; type: functional; parameters: scale not given: the % may be the effect or the level left; details: route intraperitoneal; summary of the method: as §1
[3] = system: Rattus norvegicus; experiment: Hypoglycemic activity in 18 to 24 hrs-fasted rat assessed as reduction in blood glucose at 1 mg/kg, ip measured after 1 hr relative to saline-treated control; type: functional; parameters: scale not given: the % may be the effect or the level left; details: route intraperitoneal; summary of the method: as §1
[4] = system: Rattus norvegicus; experiment: Hypoglycemic activity in 18 to 24 hrs-fasted rat assessed as reduction in blood glucose at 15 mg/kg, ip measured after 1 hr relative to saline-treated control; type: functional; parameters: scale not given: the % may be the effect or the level left; details: route intraperitoneal; summary of the method: as §1
[5] = system: Rattus norvegicus; experiment: Hypoglycemic activity in 18 to 24 hrs-fasted rat assessed as reduction in blood glucose at 100 mg/kg, ip measured after 1 hr relative to saline-treated control; type: functional; parameters: scale not given: the % may be the effect or the level left; details: route intraperitoneal; summary of the method: as §1
[6] = system: Rattus norvegicus; experiment: Hypoglycemic activity in 18 to 24 hrs-fasted rat assessed as reduction in blood glucose at 0.5 mg/kg, ip measured after 1 hr relative to saline-treated control; type: functional, organism-based; parameters: dose 0.5 mg/kg; summary of the method: as §1
[7] = organism: Homo sapiens; experiment: Toxicity in maturity-onset diabetic patient; type: organism-based; details: in vivo
[8] = system: Rattus norvegicus; experiment: Hypoglycemic activity in 18 to 24 hrs-fasted rat assessed as reduction in blood glucose at 50 mg/kg, ip measured after 1 hr relative to saline-treated control; type: functional; parameters: scale not given: the % may be the effect or the level left; details: route intraperitoneal; summary of the method: as §1

SMILES | Activity [1] | Activity [2] | Activity [3] | Activity [4] | Activity [5] | Activity [6] | Activity [7] | Activity [8]
CCCNC(=O)NS(=O)(=O)N1CCC(CCNC(=O)c2cc(Cl)ccc2OC)CC1 | 11% | 41% | 24% | – | – | – | – | –
O=C(NC1CCCCC1)NS(=O)(=O)N1CCCCC1 | – | – | – | 19% | 34% | – | – | –
O.O=C(NC[C@@H]1C[C@@H]2C=C[C@@H]1C2)NS(=O)(=O)N1CCC(CCNC(=O)c2cc(Cl)cc3cccnc23)CC1 (relative stereo) | 35% | – | 16% | – | – | inactive | – | –
COc1ncccc1C(=O)NCCC1CCN(S(=O)(=O)NC(=O)NC[C@@H]2C[C@@H]3C=C[C@@H]2C3)CC1 (relative stereo) | 32% | – | 25% | – | – | – | Non-toxic | –
CCCNC(=O)NS(=O)(=O)c1ccc(Cl)cc1 [CHLORPROPAMIDE] | 10% | – | – | 18% | – | – | – | 46%
O.O=C(NC1CCCCC1)NS(=O)(=O)N1CCC(CCNC(=O)c2cc(Cl)cc3cccnc23)CC1 | 52% | – | 17% | – | – | inactive | – | –
